Source: ChEMBL document CHEMBL1221279, “Synthesis, biological evaluation, and structure-activity relationship study of novel cytotoxic aza-caffeic acid derivatives” (Bioorg Med Chem, 2010)
pIC50: −log10 of the molar value. Calls of active or inactive are those of the source. The rule behind the calls is not given here.

How the values were obtained:
[1] = Cytotoxicity against human Bel7404 cells after 72 hrs by MTT assay; format: functional, cell-based; conditions: BEL-7404, 72 h
Summary of the method: (§1)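 Cells grown in MEM with 10% fetal calf serum, penicillin and streptomycin at 37 °C, 5% CO2. Exponentially growing cells seeded in quadruplicate at 5 × 10³ per well and left 24 h before compounds (DMSO stocks) were added. After 72 h exposure, MTT added for 4 h at 37 °C, formazan dissolved in DMSO, read at 570 nm. IC50 read graphically from dose–response curves.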

[2] = tested on: HL-60; experiment: Cytotoxicity against human HL60 cells after 72 hrs by MTT assay; format: functional, cell-based; conditions: HL-60, 72 h; summary of the method: as §1
[3] = tested on: HeLa; experiment: Cytotoxicity against human HeLa cells after 72 hrs by MTT assay; format: functional, cell-based; summary of the method: as §1
[4] = tested on: CNE; experiment: Cytotoxicity against human CNE cells after 72 hrs by MTT assay; format: functional, cell-based; summary of the method: as §1
[5] = tested on: PC-3; experiment: Cytotoxicity against human PC3 cells after 72 hrs by MTT assay; format: functional, cell-based; conditions: PC-3, 72 h; summary of the method: as §1
[6] = tested on: K562; experiment: Cytotoxicity against human K562 cells after 72 hrs by MTT assay; format: functional, cell-based; conditions: for pIC50: K562, 72 h; summary of the method: as §1
[7] = Cytotoxicity against human ECA109 cells after 72 hrs by MTT assay; format: functional, cell-based; conditions: ECa-109, 72 h; summary of the method: as §1
[8] = Cytotoxicity against human LS 174T cells after 72 hrs by MTT assay; format: functional, cell-based; conditions: LS174T; summary of the method: as §1
[9] = tested on: KB; experiment: Cytotoxicity against human KB cells after 72 hrs by MTT assay; format: functional, cell-based; summary of the method: as §1
[10] = tested on: A549; experiment: Cytotoxicity against human A549 cells after 72 hrs by MTT assay; format: functional, cell-based; conditions: A549, 72 h; summary of the method: as §1
[11] = tested on: BGC-823; experiment: Cytotoxicity against human BGC823 cells after 72 hrs by MTT assay; format: functional, cell-based; conditions: BGC-823, 72 h; summary of the method: as §1
[12] = Cytotoxicity against human HO8910 cells after 72 hrs by MTT assay; format: functional, cell-based; conditions: HO-8910, 72 h; summary of the method: as §1
[13] = tested on: K562; experiment: Cytotoxicity against human K562 cells at up to 8 uM by MTT assay; format: functional, cell-based; conditions: TDE = time-dependent effect
Summary of the method: (§2)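 K562 cells grown in MEM with 10% fetal calf serum at 37 °C, 5% CO2, seeded in quadruplicate at 5 × 10³ per well. After 24 h, exposed to a range of concentrations for 48 or 72 h. MTT added for 4 h, formazan dissolved in DMSO, read at 570 nm. Viability expressed as % of untreated control, mean S.D. of at least three independent experiments.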

[14] = tested on: K562; experiment: Cytotoxicity against human K562 cells assessed as reduction of cell viability at 8 uM after 72 hrs by MTT assay relative to control; format: functional; summary of the method: as §2
[15] = tested on: K562; experiment: Induction of apoptosis in human K562 cells using Annexin V/PI staining at 8 uM after 72 hrs by flow cytometry relative to control (reference value: 5.45%); format: functional
[16] = tested on: K562; experiment: Induction of apoptosis in human K562 cells using Annexin V/PI staining at 0.5 uM after 48 hrs by flow cytometry relative to control (reference value: 4.17%); format: functional
[17] = tested on: K562; experiment: Induction of apoptosis in human K562 cells using Annexin V/PI staining at 0.5 uM after 72 hrs by flow cytometry relative to control (reference value: 5.45%); format: functional
[18] = tested on: K562; experiment: Induction of apoptosis in human K562 cells using Annexin V/PI staining at 2 uM after 48 hrs by flow cytometry relative to control (reference value: 4.17%); format: functional
[19] = tested on: K562; experiment: Induction of apoptosis in human K562 cells using Annexin V/PI staining at 2 uM after 72 hrs by flow cytometry relative to control (reference value: 5.45%); format: functional
[20] = tested on: K562; experiment: Induction of apoptosis in human K562 cells using Annexin V/PI staining at 8 uM after 48 hrs by flow cytometry relative to control (reference value: 4.17%); format: functional
[21] = tested on: K562; experiment: Induction of apoptosis in human K562 cells assessed as up-regulation of caspase 3 expression at up to 8 uM after 48 hrs by Western blotting; format: functional, cell-based
Summary of the method: (§3)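 K562 cells treated for 48 h at the indicated concentrations, then lysed in Tris-HCl pH 7.5/NaCl buffer with protease inhibitors. Protein measured by Lowry assay. 40 µg total protein run on SDS–PAGE and blotted to PVDF. Probed overnight at 4 °C with anti-caspase-3, anti-Bax, anti-Bcl-2 and anti-β-actin, with HRP secondary and chemiluminescence. Bands quantified by densitometry, at least three independent experiments.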

[22] = tested on: K562; experiment: Induction of apoptosis in human K562 cells assessed as increase of Bax/Bcl-2 ratio after 48 hrs by Western blotting; format: functional, cell-based; summary of the method: as §3

With `CCOc1ccc(COc2c(OC)cc(/C=C/C(=O)N3CCN(Cc4ccc(Cl)c(Cl)c4)CC3)cc2OC)cc1` as the compound, how does the pIC50 [1] read?
The pIC50 was 5.70.

And the pIC50 [2]?
The pIC50 was < 3.70.

And the pIC50 [3]?
Its pIC50 is < 3.70.

And the pIC50 [4]?
Its pIC50 is < 3.70.

And the pIC50 [5]?
The pIC50 was < 3.70.

What about the Activity [6] of the same compound?
The Activity was “Dose-dependent effect”.

And the pIC50 [6]?
The pIC50 was 5.77.

And the pIC50 [7]?
The pIC50 was 5.96.

And the pIC50 [8]?
Its pIC50 is < 3.70.

What about the pIC50 [9] of the same compound?
The pIC50 was 6.70.

And the pIC50 [10]?
Its pIC50 is 4.20.

And the pIC50 [11]?
The pIC50 was < 3.70.

And the pIC50 [12]?
Its pIC50 is < 3.70.

What about the Activity [13] of the same compound?
Its Activity is “tde”.

And the Activity [14]?
Its Activity is 37.9%.

And the Activity [15]?
Its Activity is 20.38%.

What about the Activity [16] of the same compound?
Its Activity is 8.26%.

And the Activity [17]?
The Activity was 13.71%.

And the Activity [18]?
Its Activity is 10.95%.

And the Activity [19]?
Its Activity is 17.82%.

What about the Activity [20] of the same compound?
Its Activity is 14.83%.

And the Activity [21]?
Its Activity is “Active”.

What about the Activity [22] of the same compound?
Its Activity is “Dose-dependent effect”.

Which results are given for `COCOc1ccc(/C=C/C(=O)NCCc2c[nH]c3ccccc23)cc1OCOC`?
pIC50 [1]: < 3.70; pIC50 [2]: < 3.70; pIC50 [3]: < 3.70; pIC50 [4]: < 3.70; pIC50 [5]: 3.80; pIC50 [6]: 3.71; pIC50 [7]: 3.81; pIC50 [8]: 3.78; pIC50 [9]: < 3.70; pIC50 [10]: < 3.70; pIC50 [11]: 3.84; pIC50 [12]: < 3.70

With `O=C(/C=C/C(=O)N1CCN(Cc2ccc(Cl)c(Cl)c2)CC1)c1ccccc1` as the compound, how does the pIC50 [1] read?
Its pIC50 is 4.17.

What about the pIC50 [2] of the same compound?
Its pIC50 is 4.00.

What about the pIC50 [3] of the same compound?
Its pIC50 is 4.07.

What about the pIC50 [4] of the same compound?
Its pIC50 is < 3.70.

What about the pIC50 [5] of the same compound?
The pIC50 was < 3.70.

And the pIC50 [6]?
Its pIC50 is < 3.70.

What about the pIC50 [7] of the same compound?
The pIC50 was 3.99.

What about the pIC50 [8] of the same compound?
Its pIC50 is 4.17.

What about the pIC50 [9] of the same compound?
The pIC50 was 3.99.

And the pIC50 [10]?
The pIC50 was 3.86.

What about the pIC50 [11] of the same compound?
Its pIC50 is 4.10.

What about the pIC50 [12] of the same compound?
The pIC50 was < 3.70.

With `O=C(/C=C/c1ccc(O)c(O)c1)NCCN1CCOCC1` as the compound, how does the pIC50 [1] read?
The pIC50 was < 3.70.

And the pIC50 [2]?
The pIC50 was < 3.70.

What about the pIC50 [3] of the same compound?
Its pIC50 is < 3.70.

What about the pIC50 [4] of the same compound?
Its pIC50 is < 3.70.

And the pIC50 [5]?
The pIC50 was < 3.70.

What about the pIC50 [6] of the same compound?
The pIC50 was < 3.70.

And the pIC50 [7]?
The pIC50 was < 3.70.

And the pIC50 [8]?
The pIC50 was < 3.70.

And the pIC50 [9]?
Its pIC50 is < 3.70.

And the pIC50 [10]?
Its pIC50 is < 3.70.

And the pIC50 [11]?
The pIC50 was < 3.70.

What about the pIC50 [12] of the same compound?
Its pIC50 is < 3.70.

With `O=C(/C=C/c1ccccc1)NNC(=O)c1ccccc1O` as the compound, how does the pIC50 [1] read?
Its pIC50 is 4.67.

And the pIC50 [2]?
The pIC50 was 4.41.

What about the pIC50 [3] of the same compound?
The pIC50 was 4.14.

And the pIC50 [4]?
Its pIC50 is 4.36.

And the pIC50 [5]?
Its pIC50 is 4.39.

And the pIC50 [6]?
The pIC50 was 6.05.

What about the pIC50 [7] of the same compound?
The pIC50 was 4.38.

What about the pIC50 [8] of the same compound?
Its pIC50 is 4.70.

And the pIC50 [9]?
Its pIC50 is 4.70.

And the pIC50 [10]?
The pIC50 was 4.14.

What about the pIC50 [11] of the same compound?
The pIC50 was 4.34.

And the pIC50 [12]?
Its pIC50 is 3.72.
